Converted amounts (≈) assume the structure as drawn.
Legend:
Format in all cases: functional
Mythimna separata [1] = assay: Stomach toxicity against fourth-instar larval stage of Mythimna separata (Oriental armyworm) in compound-pretreated corn leaves assessed as mortality at 25 mg/kg at 25+/-1 degC measured after 4 days
Mythimna separata [2] = assay: Stomach toxicity against fourth-instar larval stage of Mythimna separata (Oriental armyworm) in compound-pretreated corn leaves assessed as mortality at 50 mg/kg at 25+/-1 degC measured after 4 days
Mythimna separata [3] = assay: Stomach toxicity against fourth-instar larval stage of Mythimna separata (Oriental armyworm) in compound-pretreated corn leaves assessed as mortality at 10 mg/kg at 25+/-1 degC measured after 4 days
Mythimna separata [4] = assay: Stomach toxicity against fourth-instar larval stage of Mythimna separata (Oriental armyworm) in compound-pretreated corn leaves assessed as mortality at 5 mg/kg at 25+/-1 degC measured after 4 days
Mythimna separata [5] = assay: Stomach toxicity against fourth-instar larval stage of Mythimna separata (Oriental armyworm) in compound-pretreated corn leaves assessed as mortality at 2.5 mg/kg at 25+/-1 degC measured after 4 days
Mythimna separata [6] = assay: Stomach toxicity against fourth-instar larval stage of Mythimna separata (Oriental armyworm) in compound-pretreated corn leaves assessed as mortality at 100 mg/kg at 25+/-1 degC measured after 4 days
Spodoptera litura = assay: Contact toxicity against fourth-instar larval stage of Spodoptera litura assessed as mortality at 25 +/-1 degC applied topically on the thoracic tergite measured per gm of larva after 48 hr
Method in brief: (§1)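 Fourth-instar larvae of tobacco cutworm, Asian corn borer and cotton bollworm were used. Compounds in acetone at five to seven concentrations; 1 µL applied to the thoracic tergite by automatic microapplicator. Acetone-only control. Usually 40 insects per dose, four replicates, kept under rearing conditions at 25 ± 1 °C. Mortality at 48 h gave LD50; ratios use reference LD50 over test LD50.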

Mythimna separata [7] = assay: Contact toxicity against fourth-instar larval stage of Mythimna separata (Oriental armyworm) assessed as mortality at 25 +/-1 degC applied topically on the thoracic tergite measured per larva after 96 hr
Method in brief: (§2)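 Oriental armyworm fourth-instar larvae each received 0.306 µL of acetone dilution at varying concentrations on the thoracic tergite via platinum loop. Acetone-only control. Larvae were returned to rearing conditions at 25 ± 1 °C and mortality was scored 96 h after treatment. LD50 and LD90 were derived from triplicate treatments; ratios use reference over test values.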

Spodoptera exigua [8] = assay: Stomach toxicity against third-instar larval stage of Spodoptera exigua in cabbage leaves assessed as mortality at 25 +/-1 degC treated for 3 secs before larval infestation measured after 3 days by leaf-dip method; conditions: for LC50: Spodoptera exigua, Instar larval stage, 72 h
Method in brief: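 Leaf-dip assay: fresh cabbage leaf discs (5 cm × 3 cm) were dipped 3 s in test solution and air-dried, then placed singly in boxes with five third-instar beet armyworm larvae per disc. Water- and acetone-treated leaves served as controls. Held at 25 ± 1 °C; percentage mortality was read 3 days after treatment, in triplicate.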

Spodoptera exigua [9] = assay: Toxic ratio of RH-5992 LC50 to compound LC50 for third-instar larval stage of Spodoptera exigua measured after 3 days by leaf-dip method
Mythimna separata [10] = assay: Toxic ratio of RH-5992 LD90 to compound LD90 for fourth-instar larval stage of Mythimna separata (Oriental armyworm) measured after 96 hr; method in brief: as §2
Mythimna separata [11] = assay: Toxic ratio of RH-5992 LD50 to compound LD50 for fourth-instar larval stage of Mythimna separata (Oriental armyworm) measured after 96 hr; method in brief: as §2
Helicoverpa armigera = assay: Contact toxicity against fourth-instar larval stage of Helicoverpa armigeraassessed as mortality at 25 +/-1 degC applied topically on the thoracic tergite measured per gm of larva after 48 hr; method in brief: as §1
Spodoptera exigua [12] = assay: Toxic ratio of RH-5992 LC90 to compound LC90 for third-instar larval stage of Spodoptera exigua measured after 3 days by leaf-dip method
Ostrinia furnacalis = assay: Contact toxicity against fourth-instar larval stage of Ostrinia furnacalis (Asian corn borer) assessed as mortality at 25 +/-1 degC applied topically on the thoracic tergite measured per gm of larva after 48 hr; method in brief: as §1

Structure (SMILES) | mortality at 25 mg/kg (Mythimna separata [1]) [%] | mortality at 50 mg/kg (Mythimna separata [2]) [%] | mortality at 10 mg/kg (Mythimna separata [3]) [%] | mortality at 5 mg/kg (Mythimna separata [4]) [%] | mortality at 2.5 mg/kg (Mythimna separata [5]) [%] | further results
CC(C)(C)N(NC(=O)c1ccccc1)C(=O)c1ccccc1 [RH-5849] | 70 | 100 | 0 |  |  | 
CCc1ccc(C(=O)N(SOCCOC)N(C(=O)c2cc(C)cc(C)c2)C(C)(C)C)cc1 |  |  |  | 90 | 70 | 
CC(C)OSN(C(=O)c1ccccc1)N(C(=O)c1ccccc1)C(C)(C)C | 100 | 100 | 10 |  |  | 
COSN(C(=O)c1ccc2c(c1C)OC(C)C2)N(C(=O)c1cc(C)cc(C)c1)C(C)(C)C (stereo not drawn) |  |  |  |  | 80 | 
CCc1ccc(C(=O)N(SOCC(F)(F)F)N(C(=O)c2cc(C)cc(C)c2)C(C)(C)C)cc1 |  |  |  | 100 | 90 | 
CCc1ccc(C(=O)N(SOC(C)C)N(C(=O)c2cc(C)cc(C)c2)C(C)(C)C)cc1 | 100 | 100 | 100 | 100 | 50 | 
CCCCOSN(C(=O)c1ccc(CC)cc1)N(C(=O)c1cc(C)cc(C)c1)C(C)(C)C | 100 | 100 | 100 | 100 | 90 | 
CCOSN(C(=O)c1ccccc1)N(C(=O)c1ccccc1)C(C)(C)C | 0 | 85 |  |  |  | mortality at 100 mg/kg (Mythimna separata [6]): 100%
CCc1ccc(C(=O)N(SOCC(C)C)N(C(=O)c2cc(C)cc(C)c2)C(C)(C)C)cc1 |  |  |  | 100 | 80 | 
CCOSN(C(=O)c1ccc(CC)cc1)N(C(=O)c1cc(C)cc(C)c1)C(C)(C)C | 100 | 100 | 100 | 100 | 70 | 
CCCOSN(C(=O)c1ccccc1)N(C(=O)c1ccccc1)C(C)(C)C | 50 | 90 | 10 |  |  | 
CCc1ccc(C(=O)N(SOCCF)N(C(=O)c2cc(C)cc(C)c2)C(C)(C)C)cc1 |  |  |  | 100 | 70 | 
CCCCCOSN(C(=O)c1ccc(CC)cc1)N(C(=O)c1cc(C)cc(C)c1)C(C)(C)C |  |  |  | 100 | 100 | 
CCc1ccc(C(=O)NN(C(=O)c2cc(C)cc(C)c2)C(C)(C)C)cc1 [TEBUFENOZIDE] |  |  | 100 | 95 | 55 | LD50 (Spodoptera litura): 527.12 µg; LD50 (Mythimna separata [7]): 0.0275 µg; LD90 (Mythimna separata [7]): 0.0739 µg; LC90 (Spodoptera exigua [8]): 2648.6 mg/L (≈ 7510 µM); LC50 (Spodoptera exigua [8]): 83.4 µg/mL (≈ 237 µM); RatioLC50 (Spodoptera exigua [9]): 1; Ratio (Mythimna separata [10]): 100; Ratio (Mythimna separata [11]): 100; LD50 (Helicoverpa armigera): 1311.9 µg; Ratio (Spodoptera exigua [12]): 1; LD50 (Ostrinia furnacalis): 59.414 µg
CCc1ccc(C(=O)N(SOC(C)(C)CC)N(C(=O)c2cc(C)cc(C)c2)C(C)(C)C)cc1 |  |  |  | 80 | 70 | 
COSN(C(=O)c1ccccc1)N(C(=O)c1ccccc1)C(C)(C)C | 100 | 100 | 0 |  |  | 
CCc1ccc(C(=O)N(SOCc2ccccc2)N(C(=O)c2cc(C)cc(C)c2)C(C)(C)C)cc1 |  |  |  | 90 | 70 | 
CCCOSN(C(=O)c1ccc(CC)cc1)N(C(=O)c1cc(C)cc(C)c1)C(C)(C)C | 100 | 100 | 100 | 90 | 80 | 
CCc1ccc(C(=O)N(SOC)N(C(=O)c2cc(C)cc(C)c2)C(C)(C)C)cc1 | 100 |  | 100 | 100 | 100 | LD50 (Spodoptera litura): 16.061 µg; LD50 (Mythimna separata [7]): 0.0195 µg; LD90 (Mythimna separata [7]): 0.0479 µg; LC90 (Spodoptera exigua [8]): 524.29 mg/L (≈ 1260 µM); LC50 (Spodoptera exigua [8]): 24.4 µg/mL (≈ 58.7 µM); RatioLC50 (Spodoptera exigua [9]): 3.4; Ratio (Mythimna separata [10]): 154; Ratio (Mythimna separata [11]): 141; LD50 (Helicoverpa armigera): 73.907 µg; Ratio (Spodoptera exigua [12]): 5.1; LD50 (Ostrinia furnacalis): 44.961 µg
CC(C)(C)OSN(C(=O)c1ccccc1)N(C(=O)c1ccccc1)C(C)(C)C | 100 | 100 | 10 |  |  | 
CCc1ccc(C(=O)N(SOCCc2ccccc2)N(C(=O)c2cc(C)cc(C)c2)C(C)(C)C)cc1 |  |  |  | 90 | 50 | 
CCc1ccc(C(=O)N(SOC(C)(C)C)N(C(=O)c2cc(C)cc(C)c2)C(C)(C)C)cc1 | 100 | 100 | 100 | 70 | 60 | 
CCOCCOSN(C(=O)c1ccc(CC)cc1)N(C(=O)c1cc(C)cc(C)c1)C(C)(C)C |  |  |  | 100 | 90 | 
Cc1cc(C)cc(C(=O)N(NC(=O)c2ccc3c(c2C)OC(C)C3)C(C)(C)C)c1 (stereo not drawn) [FUXIAN] |  |  |  | 100 | 90 | 

Source: ChEMBL document CHEMBL3044849, “Synthesis and insecticidal activities of novel N-sulfenyl-N'-tert-butyl-N,N'-diacylhydrazines. 1. N-alkoxysulfenate derivatives” (2007)
